Active and inactive are the calls of the source. The calls are words filed in the database; no cut-off is given here.
Tests used:
DNAJB1 pre-mRNA [1] = assay: Modulation of splicing in DNAJB1 pre-mRNA in human HCT-116 cells assessed as intron 2 retention level at 750 nM incubated for 4 hrs by qRT-PCR analysis; type: functional, cell-based; conditions: filed as modulator
HCT-116 [2] = assay: Cytotoxicity against human HCT-116 cells assessed as reduction in cell viability at 750 nM incubated for 4 hrs by MTS assay; type: toxicity, cell-based; conditions: hct-116, 4 h, 0.75 µM
SF3A1 pre-mRNA [3] = assay: Modulation of splicing in SF3A1 pre-mRNA in human HCT-116 cells assessed as intron 6 retention level at 750 nM incubated for 4 hrs by qRT-PCR analysis; type: functional, cell-based; conditions: filed as modulator
AURKA pre-mRNA = assay: Modulation of splicing in AURKA pre-mRNA in human HCT-116 cells assessed as effect on exon 4 skipping at 750 nM incubated for 4 hrs by qRT-PCR analysis; type: functional, cell-based; conditions: filed as modulator
SF3A3 pre-mRNA [4] = assay: Modulation of splicing in SF3A3 pre-mRNA in human HCT-116 cells assessed as intron 5 retention level at 750 nM incubated for 4 hrs by qRT-PCR analysis; type: functional, cell-based; conditions: filed as modulator
SF3B1 pre-mRNA [5] = assay: Modulation of splicing in SF3B1 pre-mRNA in human HCT-116 cells assessed as intron 13 retention level at 750 nM incubated for 4 hrs by qRT-PCR analysis; type: functional, cell-based; conditions: filed as modulator
Method in brief: (§1)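 HCT-116 cells in supplemented McCoy's 5a, compound added from DMSO stock to a final 0.5% DMSO, 4 h at a single standardized concentration per analogue. Total RNA isolated and DNase-treated (1 µg). qPCR used 2.5 µM each primer on 5 ng cDNA, 40 cycles. Intron retention was computed by the 2^-CT method relative to GAPDH and expressed versus untreated cells set to 1.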

SF3B2 pre-mRNA [6] = assay: Modulation of splicing in SF3B2 pre-mRNA in human HCT-116 cells assessed as intron 10 retention level at 750 nM incubated for 4 hrs by qRT-PCR analysis; type: functional, cell-based; conditions: filed as modulator; method in brief: as §1
[7] = Cytotoxicity against human HCT-116 cells assessed as cell growth inhibition incubated for 72 hrs by MTS assay; type: toxicity, cell-based
Method in brief: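 HCT-116 cells (ATCC; split every other day, no more than five generations, mycoplasma-tested) plated at 5 × 10³ cells/well in supplemented McCoy's 5a and grown 24 h at 37 °C, 5% CO₂. Compound added from DMSO (0.5% DMSO final) for 72 h. Cells washed with PBS, MTS reagent added for 2 h at 37 °C, A490 read against A690. GI₅₀ fitted from dose curves of 3 biological replicates.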

DNAJB1 pre-mRNA [8] = assay: Modulation of splicing in DNAJB1 pre-mRNA in human HCT-116 cells assessed as intron 2 retention level at 2.6 uM incubated for 4 hrs by qRT-PCR analysis; type: functional, cell-based; conditions: filed as modulator
SF3B1 pre-mRNA [9] = assay: Modulation of splicing in SF3B1 pre-mRNA in human HCT-116 cells assessed as intron 13 retention level at 2.6 uM incubated for 4 hrs by qRT-PCR analysis; type: functional, cell-based; conditions: filed as modulator; method in brief: as §1
SF3A1 pre-mRNA [10] = assay: Modulation of splicing in SF3A1 pre-mRNA in human HCT-116 cells assessed as intron 6 retention level at 2.6 uM incubated for 4 hrs by qRT-PCR analysis; type: functional, cell-based; conditions: filed as modulator
HCT-116 [11] = assay: Downregulation of SF2 mRNA expression in human HCT-116 cells at 100 to 500 nM incubated for 24 hrs by qRT-PCR analysis; type: functional, cell-based; conditions: dose 100-500 nM
Method in brief: (§2)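 HCT-116 cells in supplemented McCoy's 5a with 0.5% DMSO, treated 24 h at 100, 250 or 500 nM; untreated cells as control. Total RNA isolated, 1 µg DNase I-treated, reverse transcribed. qPCR on 5 ng cDNA with 2.5 µM each primer, 40 cycles of 95 °C 30 s, 55 °C 60 s, 72 °C 60 s. Splice-event primers for intron retention or exon skipping; SF2 primers measure total expression. 2^-CT method relative to GAPDH, untreated set at 1.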

HCT-116 [12] = assay: Downregulation of SF3 mRNA expression in human HCT-116 cells at 2.6 uM incubated for 4 hrs by qRT-PCR analysis; type: functional, cell-based
HCT-116 [13] = assay: Effect on AURKA mRNA expression in human HCT-116 cells at 100 to 500 nM incubated for 24 hrs by qRT-PCR analysis; type: functional, cell-based; conditions: dose 100-500 nM; method in brief: as §2
HCT-116 [14] = assay: Cytotoxicity against human HCT-116 cells assessed as reduction in cell viability at 2.6 uM incubated for 4 hrs by MTS assay; type: toxicity, cell-based; conditions: hct-116, 4 h
DNAJB1 pre-mRNA [15] = assay: Modulation of splicing in DNAJB1 pre-mRNA in human HCT-116 cells assessed as intron 2 retention at 100 to 500 nM incubated for 24 hrs by qRT-PCR analysis; type: functional, cell-based; conditions: dose 100-500 nM; method in brief: as §2
SF3B2 pre-mRNA [16] = assay: Modulation of splicing in SF3B2 pre-mRNA in human HCT-116 cells assessed as intron 10 retention level at 2.6 uM incubated for 4 hrs by qRT-PCR analysis; type: functional, cell-based; conditions: filed as modulator; method in brief: as §1
HCT-116 [17] = assay: Cytotoxicity against human HCT-116 cells assessed as reduction in cell viability at 500 nM incubated for 24 hrs by MTS assay; type: toxicity, cell-based; conditions: hct-116, 24 h, 0.5 µM
Method in brief: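 HCT-116 cells plated at 5 × 10³ cells/well in supplemented McCoy's 5a and grown 24 h at 37 °C, 5% CO₂. Compound given at 500 nM, the top dose of the 24 h splicing series, in 0.5% DMSO for 24 h. Cells washed with PBS, MTS reagent added for 2 h at 37 °C, A490 read against A690.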

SF3A3 pre-mRNA [18] = assay: Modulation of splicing in SF3A3 pre-mRNA in human HCT-116 cells assessed as intron 5 retention level at 2.6 uM incubated for 4 hrs by qRT-PCR analysis; type: functional, cell-based; conditions: filed as modulator
HCT-116 [19] = assay: Downregulation of PLK-1 mRNA expression in human HCT-116 cells at 100 to 500 nM incubated for 24 hrs by qRT-PCR analysis; type: functional, cell-based; conditions: dose 100-500 nM; method in brief: as §2
SF3B2 pre-mRNA [20] = assay: Modulation of splicing in SF3B2 pre-mRNA in human HCT-116 cells assessed as intron 10 retention at 100 to 500 nM incubated for 24 hrs by qRT-PCR analysis; type: functional, cell-based; conditions: dose 100-500 nM
Method in brief: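 HCT-116 cells in supplemented McCoy's 5a with 0.5% final DMSO were treated for 24 h at 100, 250 or 500 nM. Total RNA isolated and DNase-treated (1 µg). qPCR used 2.5 µM each primer on 5 ng cDNA, 40 cycles. Intron retention was computed by the 2^-CT method relative to GAPDH and expressed versus untreated cells set to 1.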

SF3A3 pre-mRNA [21] = assay: Modulation of splicing in SF3A3 pre-mRNA in human HCT-116 cells assessed as intron 5 retention at 100 to 500 nM incubated for 24 hrs by qRT-PCR analysis; type: functional, cell-based; conditions: filed as modulator, dose 100-500 nM; method in brief: as §2

CC[C@H](OC)[C@@H](C)[C@H]1O[C@@H]1[C@@H](OC)[C@H](C)/C=C/C=C(\C)[C@H]1OC(=O)C[C@H](O)CC[C@@](C)(O)[C@@H](OC(C)=O)/C=C/[C@@H]1C
Activity (DNAJB1 pre-mRNA [1]): > 3 | Activity (HCT-116 [2]): Non-Toxic | Activity (SF3A1 pre-mRNA [3]): > 3 | Activity (AURKA pre-mRNA): Active | Activity (SF3A3 pre-mRNA [4]): < 3 | Activity (SF3B1 pre-mRNA [5]): < 3 | Activity (SF3B2 pre-mRNA [6]): > 3 | GI50 at 72 h [7]: 40.5 nM

CC[C@H](OC)[C@@H](C)[C@H]1O[C@@H]1[C@@H](O)[C@H](C)/C=C/C=C(\C)[C@H]1OC(=O)C[C@@H](O)CC[C@@](C)(O)[C@@H](OC(C)=O)/C=C/[C@@H]1C
Activity (DNAJB1 pre-mRNA [8]): > 3 | Activity (SF3B1 pre-mRNA [9]): < 3 | Activity (SF3A1 pre-mRNA [10]): > 3 | Activity (HCT-116 [11]): inactive | Activity (HCT-116 [12]): Active | Activity (HCT-116 [13]): Active | Activity (HCT-116 [14]): Non-Toxic | Activity (DNAJB1 pre-mRNA [15]): inactive | Activity (SF3B2 pre-mRNA [16]): > 3 | Activity (HCT-116 [17]): Non-Toxic | Activity (SF3A3 pre-mRNA [18]): < 3 | Activity (HCT-116 [19]): Active | Activity (SF3B2 pre-mRNA [20]): inactive | Activity (SF3A3 pre-mRNA [21]): Active | GI50 at 72 h [7]: 143 nM
